Results on 64 molecules are retold here after PubChem BioAssay AID720574 (Broad Institute, 2013).

Values joined by “and” are separate entries in the source; they are usually repeats but may differ in a detail not shown here. Identical values can stand only once. About 140 (0.15%) of roughly 96,000 compounds were called active.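 How the source made its calls: active means mean replicate inhibition above about 25%, with at least 55% of replicates also reaching it (limit read from the data, passing the limit was not always enough); inconclusive means only one of those two conditions met; inactive means neither condition met.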 The list comes from a sample in which actives are over-represented; it also holds similar structures and randomly drawn compounds. Where a structure was tested more than once in an assay, its records may differ in their call.

The target in the assay is Lysine-specific demethylase 4C (Homo sapiens) (UniProt Q9H3R0). Put plainly: inhibitors of GASC-1 (KDM4C) histone demethylase, primary screen, biochemical, single concentration HTS (AID 720574). The following applies: GST-KDM4C 2-372, H3K9me3 peptide, LANCE TR-FRET; at 12.5 µM; stronger effect = higher value. The essentials: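 Test system: N-terminal GST-fused human GASC-1 (KDM4C) fragment, residues 2-372; quantity: GASC-1 enzyme at 10 nM final in reaction; dosing: single dose; schedule: 30 min demethylation and 1 h detection at room temperature; signal: LANCE TR-FRET, excitation 340 nm, emissions 618 and 671 nm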
Chain of Lysine-specific demethylase 4C (Homo sapiens) (Q9H3R0 2-372 limits assumed): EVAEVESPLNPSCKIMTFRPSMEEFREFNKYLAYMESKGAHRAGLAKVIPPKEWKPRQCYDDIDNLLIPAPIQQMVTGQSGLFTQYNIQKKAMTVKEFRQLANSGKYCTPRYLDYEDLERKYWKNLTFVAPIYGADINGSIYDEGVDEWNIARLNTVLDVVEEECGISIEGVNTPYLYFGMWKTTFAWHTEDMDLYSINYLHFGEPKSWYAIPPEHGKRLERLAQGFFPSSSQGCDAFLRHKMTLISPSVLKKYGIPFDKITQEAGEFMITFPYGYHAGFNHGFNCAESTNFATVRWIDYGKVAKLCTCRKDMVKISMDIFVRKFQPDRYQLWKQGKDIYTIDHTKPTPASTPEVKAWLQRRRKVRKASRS
(In general: In TR-FRET formats the signal depends on donor and acceptor labels being close together.)
Broadly, the inhibition is the relative decrease from the control value, in per cent. Take `CN1C(=O)c2cc(NC(=O)C3CCCC3)ccc2OC[C@@H]2O[C@@H](CC(=O)NCCc3ccncc3)CC[C@@H]21`: the inhibition is 1.45% (inactive).
For `CCCN1C[C@H](C)[C@@H](OC)CN(C)C(=O)c2ccc(NC(=O)CC)cc2OC[C@@H]1C` the value was 2.58% (inactive); for `C[C@@H]1CN([C@@H](C)CO)S(=O)(=O)c2ccc(-c3ccccc3F)cc2O[C@H]1CN(C)Cc1cncnc1`, 5.07% (inactive); for `O=C(NCc1ccncn1)[C@@H]1[C@@H](CO)[C@@H]2Cn3c(ccc(-c4ccc(F)cc4)c3=O)[C@@H]2N1CC1CC1`, 12.7% (inactive).
For `C/C=C/c1ccc([C@@H]2[C@@H](CO)N(C(=O)CN(C)C)C23CN(C(=O)C2CCCC2)C3)cc1` the value was 0.163% (inactive).
Then `Cc1ccccc1-c1ccc(C2[C@@H]3CN(C(=O)C4CCCCC4)C[C@H]2N3)cc1` (some centres undefined), with 40% (active) and 1.58% (inactive); and `COc1ccc2c3c([nH]c2c1)[C@@H](CO)N(C(=O)Nc1ccc(F)cc1)CC31CN(S(C)(=O)=O)C1`, with -0.649% (inactive).
For `CNC(=O)C[C@@H]1CC[C@@H]2[C@@H](COc3ccc(NC(=O)Nc4ccccc4OC)cc3C(=O)N2C)O1`, the inhibition is -0.148% (inactive).
For `O=C(Nc1ccccc1)N1CC(=O)N2[C@@H](CO)[C@H](c3ccc(C#CC4CCCC4)cc3)[C@@H]2C1` the value was 0.422% (inactive).
For the molecule `CO[C@@H]1CN(C)C(=O)c2cc(NC(=O)Nc3cc(F)ccc3F)ccc2OC[C@H](C)N(C(=O)c2ccccn2)C[C@@H]1C`, the inhibition is -1.15% (inactive).
As to `CCCC(=O)Nc1ccc2c(c1)OC[C@H](C)N(C(=O)C1CCCC1)C[C@@H](C)[C@H](OC)CN(C)C2=O`, the inhibition was 0.661% (inactive).
For `CO[C@H]1CN(C)C(=O)c2ccc(NS(=O)(=O)c3ccccc3)cc2OC[C@@H](C)N(Cc2nccs2)C[C@@H]1C` the value was 0.175% (inactive); for `COc1ccc2c3c(n(C)c2c1)[C@H](CO)N(Cc1ccc(F)cc1)CC31CN(CC2CCOCC2)C1`, -0.66% (inactive).
In the case of `COc1ccc(S(=O)(=O)N[C@@H]2CC[C@@H](CC(=O)N3CCC(Cc4ccccc4)CC3)O[C@@H]2CO)cc1`, the inhibition was -0.232% (inactive).
Then `CC(=O)N1CC2(C1)[C@@H](c1ccccc1)[C@@H](CO)N2C(=O)c1cnccn1`, with 0.148% (inactive); and `C[C@H](CO)N1C[C@H](C)[C@@H](CN(C)Cc2ccc(Oc3ccccc3)cc2)Oc2ccc(NS(=O)(=O)c3ccc(F)cc3)cc2CC1=O`, with -2.45% (inactive); and `CN(C)C(=O)[C@@H]1[C@@H](CO)[C@@H]2Cn3c(ccc(C4=CCCC4)c3=O)[C@H]1N2Cc1ccccn1`, with 1.36% (inactive).
Take `CCCC#Cc1ccc([C@@H]2[C@@H](CO)N3C(=O)CN(C(=O)Nc4ccc(F)cc4)C[C@@H]23)cc1`: the inhibition is -0.912% (inactive).
In the case of `O=C(C[C@@H]1CC[C@@H]2[C@H](COC[C@H](O)CN2Cc2cccc(-c3ccncc3)c2)O1)N1CCOCC1`, the inhibition was -0.984% (inactive).
Take `O=C(c1ccncc1)N1C[C@@H]2[C@H](c3ccccc31)[C@H](CO)N2C(=O)c1ccncc1`: the inhibition was -0.987% (inactive).
For `C[C@H](CO)N1C[C@H](C)[C@@H](CN(C)S(C)(=O)=O)Oc2cc(C#CC3CC3)ccc2S1(=O)=O` the value was 4.29% (inactive); for `O=C(NCC[C@@H]1CC[C@H](NC(=O)Nc2cc(F)ccc2F)[C@@H](CO)O1)Nc1ccc(Cl)cc1`, 0.858% (inactive).
For `C[C@H](CO)N1C[C@H](C)[C@@H](CN(C)C(=O)C2CC2)Oc2cc(C#CC(C)(C)O)ccc2S1(=O)=O` the value was -1.72% (inactive); for `C/C=C/c1ccc([C@@H]2[C@H](CO)N(CC3CCOCC3)C23CN(S(=O)(=O)CC)C3)cc1`, 0.162% (inactive); for `O=C(NC1CCCC1)[C@H]1[C@H](CO)[C@H]2Cn3c(ccc(-c4ccccc4)c3=O)[C@H]2N1CCc1ccccc1`, 3.27% (inactive).
Take `O=C(c1ccncc1)N1CC[C@@H]2[C@H]1c1cc(Br)ccc1N[C@@H]2CO`: the inhibition is 1.89% (inactive).
Turning to `COc1ccc(CN(C)C[C@@H]2Oc3ccc(NC(=O)Nc4ccc(F)cc4)cc3CC(=O)N([C@@H](C)CO)C[C@H]2C)cc1`, the inhibition is -0.133% (inactive).
Then `CC(C)NC(=O)N1[C@H](CNC(=O)CN(C)C)[C@@H](c2ccccc2)[C@@H]1CO`, with -0.351% (inactive); and `O=C(C[C@H]1C[C@H]2c3cc(NC(=O)C4CCOCC4)ccc3O[C@H]2[C@@H](CO)O1)NCCN1CCCCC1`, with 1.06% (inactive).
For `CCCN1[C@@H]2c3ccc(-c4ccccc4OC)c(=O)n3C[C@H]1[C@H](CO)[C@H]2C(=O)NCc1ccccn1`, the inhibition is 0.442% (inactive).
For `CCNC(=O)Nc1ccc2c(c1)C(=O)N(C)[C@H]1CC[C@@H](CC(=O)N[C@@H](C)c3ccccc3)O[C@H]1CO2`, the inhibition was 0.198% (inactive).
Then `CCC(=O)Nc1ccc2c(c1)C(=O)N(C)[C@H]1CC[C@H](CC(=O)NCCOC)O[C@@H]1CO2`, with 1.02% (inactive); and `O=C(Cc1cccnc1)N1CC(=O)N2[C@@H](CO)[C@@H](c3ccc(C#CC4CCCCC4)cc3)[C@@H]2C1`, with -0.852% (inactive).
For `COCc1cn(CC[C@@H]2CC[C@@H](NC(=O)Cc3cccnc3)[C@@H](CO)O2)nn1` the value was 1.27% (inactive); for `COc1ccccc1S(=O)(=O)N[C@H]1CC[C@@H](CC(=O)NCc2cc(F)cc(F)c2)O[C@H]1CO`, -1.06% (inactive).
Consider `COc1cccc(-c2ccc([C@@H]3[C@@H](CO)N4C(=O)CN(C(=O)C5CCCCC5)C[C@H]34)cc2)c1`, for which the inhibition was -0.874% (inactive).
Then `CN1C[C@H]2[C@@H](c3ccccc31)[C@@H](CO)N2C(=O)Nc1ccccc1`, with -2.7% (inactive); and `COC(=O)C[C@H]1C[C@H]2c3cc(NC(=O)NC4CCCCC4)ccc3O[C@H]2[C@H](CO)O1`, with 9.44% (inactive); and `C[C@H]1CCCCO[C@H](CN(C)C(=O)Nc2ccc(F)cc2)[C@@H](C)CN([C@@H](C)CO)C(=O)c2cc(NC(=O)CCC(F)(F)F)ccc2O1`, with 1.63% (inactive).
On to `CO[C@@H]1CN(C)C(=O)c2cc(NC(=O)c3cccc(Oc4ccccc4)c3)ccc2OC[C@H](C)NC[C@@H]1C`, for which the inhibition is -0.467% (inactive).
Consider `CN(C)CC(=O)N1CC2(C1)[C@H](c1ccccc1)[C@@H](CO)N2C(=O)C1CCCCC1`, for which the inhibition is -0.237% (inactive).
Then `O=C(C1CCCC1)N1CC(=O)N2[C@@H](CO)[C@H](c3ccc(C#CC4CCCC4)cc3)[C@@H]2C1`, with 0.0785% (inactive).
For `O=C(NCc1ccc(F)cc1)[C@@H]1[C@@H](CO)[C@@H]2Cn3c(cccc3=O)[C@@H]2N1C(=O)c1cccnc1` the value was -0.929% (inactive).
On to `CCCN1C[C@@H](C)[C@@H](OC)CN(C)C(=O)c2cc(NC(=O)c3ccccc3)ccc2OC[C@H]1C`, for which the inhibition was -1.49% (inactive).
For `O=C(C[C@@H]1C[C@H]2c3cc(NC(=O)Nc4ccccc4)ccc3O[C@H]2[C@@H](CO)O1)NC1CCCCC1` the value was -1.66% (inactive); for `CO[C@@H]1CN(C)C(=O)c2ccc(NC(=O)c3ccccc3F)cc2OC[C@@H](C)N(CC2CCOCC2)C[C@H]1C`, 2.15% (inactive); for `C[C@H](CO)N1C[C@H](C)[C@H](CN(C)CC2CCCCC2)OCCCC[C@H](C)Oc2ccc(NS(=O)(=O)c3ccc(F)cc3)cc2C1=O`, -1.51% (inactive).
For `O=C(C1CCCCC1)N1C[C@@H]2N[C@H](C1)C2c1ccc(-c2cccc(F)c2)cc1` (some centres undefined), the inhibition was 4.43% (inactive) and 0.21% (inactive).
With `C[C@H](CO)N1C[C@H](C)[C@H](CN(C)C(=O)C2CC2)Oc2cc(-c3cccnc3)ccc2S1(=O)=O`, the inhibition is 0.237% (inactive).
For `COc1ccc(NC(=O)N(C)C[C@H]2OCCCC[C@@H](C)Oc3ccc(NC(=O)NC4CCCCC4)cc3C(=O)N([C@H](C)CO)C[C@H]2C)cc1` the value was -1.08% (inactive); for `CN(C)CC(=O)N[C@@H]1CC[C@@H](CCn2cc(C3CC3)nn2)O[C@H]1CO`, -0.3% (inactive).
For `Cc1noc(C)c1S(=O)(=O)N(C)C[C@H]1OCCCC[C@H](C)Oc2ccc(NS(=O)(=O)c3ccccc3)cc2C(=O)N([C@H](C)CO)C[C@@H]1C` the value was -0.427% (inactive); for `CCCC(=O)N1CCC2(CC1)CN[C@H](CO)c1[nH]c3cc(OC)ccc3c12`, -0.39% (inactive); for `O=C(NC1Cc2ccccc2C1)[C@H]1[C@H](CO)[C@H]2Cn3c(ccc(C4=CCCCC4)c3=O)[C@H]2N1CC1CC1`, 3.76% (inactive).
Then `COc1ccc(S(=O)(=O)N(C)C[C@H]2OCCCC[C@H](C)Oc3ccc(NC(=O)Nc4ccc5c(c4)OCO5)cc3C(=O)N([C@@H](C)CO)C[C@@H]2C)cc1`, with 15.8% (inactive).
On to `C[C@@H]1CN([C@@H](C)CO)C(=O)Cc2cc(NC(=O)Nc3ccc4c(c3)OCO4)ccc2O[C@H]1CN(C)S(=O)(=O)c1ccccc1`, for which the inhibition was -0.169% (inactive).
On to `COc1cccc(NC(=O)N[C@@H]2CC[C@H](CC(=O)Nc3ccccc3)O[C@@H]2CO)c1`, for which the inhibition was -0.777% (inactive).
For `CCC(=O)N(C)C[C@H]1Oc2ncc(-c3ccccc3OC)cc2C(=O)N([C@H](C)CO)C[C@H]1C` the value was 17.4% (inactive); for `COCC(=O)N1[C@H](CO)[C@H](c2ccccc2)C12CN(C(=O)NC1CCCCC1)C2`, 0.705% (inactive); for `COc1ccccc1S(=O)(=O)N[C@@H]1C=C[C@H](CC(=O)NCc2cccc(F)c2)O[C@H]1CO`, -0.0955% (inactive).
For `CN1CCN(C(=O)C[C@H]2CC[C@@H]3[C@H](COC[C@@H](O)CN3CC3CCCC3)O2)CC1` the value was 6.35% (inactive); for `CCCN1C[C@@H](C)[C@@H](OC)CN(C)C(=O)c2ccc(NC(=O)CC(F)(F)F)cc2OC[C@H]1C`, -0.121% (inactive).
For `C/C=C/c1ccc2c(c1)O[C@@H](CN(C)C(=O)NC1CCCC1)[C@@H](C)CN([C@H](C)CO)S2(=O)=O`, the inhibition was 0.88% (inactive).
As to `C/C=C/c1ccccc1[C@H]1[C@@H](C#N)N(c2nc(CC)cs2)[C@@H]1CO`, the inhibition is -0.26% (inactive).
